Measurements: ChEMBL document CHEMBL3351863, “Optimization of 2-phenyl-pyrimidine-4-carboxamides towards potent, orally bioavailable and selective P2Y(12) antagonists for inhibition of platelet aggregation” (Bioorg Med Chem Lett, 2014)
Values belong to the compound of their own block, whether it stands above or below them. Active and inactive are the calls of the source. No cut-off for these calls is given here.

Tests used:
[1] = target: P2Y purinoceptor 1 (Homo sapiens) (UniProt P47900); experiment: Antagonist activity against P2Y1 (unknown origin) assessed as inhibition of agonist binding up to 10 uM
Sequence of P2Y purinoceptor 1 (Homo sapiens) (P47900 whole entry): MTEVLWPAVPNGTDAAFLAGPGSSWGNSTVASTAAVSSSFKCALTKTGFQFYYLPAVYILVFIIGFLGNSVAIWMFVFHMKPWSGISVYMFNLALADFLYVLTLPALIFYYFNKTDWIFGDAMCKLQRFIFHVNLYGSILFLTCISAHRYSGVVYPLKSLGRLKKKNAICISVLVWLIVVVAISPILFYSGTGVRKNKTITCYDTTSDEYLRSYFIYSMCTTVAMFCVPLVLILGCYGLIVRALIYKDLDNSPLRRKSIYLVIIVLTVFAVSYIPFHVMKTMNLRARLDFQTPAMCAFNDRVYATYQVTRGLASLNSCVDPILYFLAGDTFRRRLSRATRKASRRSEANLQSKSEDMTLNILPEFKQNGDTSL

[2] = target: P2Y purinoceptor 2 (Homo sapiens) (UniProt P41231); experiment: Antagonist activity against P2Y2 (unknown origin) assessed as inhibition of agonist binding up to 10 uM
Sequence of P2Y purinoceptor 2 (Homo sapiens) (P41231 whole entry): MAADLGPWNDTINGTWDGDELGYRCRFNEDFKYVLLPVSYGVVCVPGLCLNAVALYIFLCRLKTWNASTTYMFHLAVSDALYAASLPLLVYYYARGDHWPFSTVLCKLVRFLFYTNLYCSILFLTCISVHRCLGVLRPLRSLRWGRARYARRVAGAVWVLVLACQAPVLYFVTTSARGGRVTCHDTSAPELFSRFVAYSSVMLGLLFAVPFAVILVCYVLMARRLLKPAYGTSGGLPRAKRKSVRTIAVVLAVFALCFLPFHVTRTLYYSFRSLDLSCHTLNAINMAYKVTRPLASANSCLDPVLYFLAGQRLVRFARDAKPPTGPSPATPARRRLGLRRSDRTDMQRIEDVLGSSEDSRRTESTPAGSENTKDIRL

[3] = target: P2Y purinoceptor 4 (Homo sapiens) (UniProt P51582); experiment: Antagonist activity against P2Y4 (unknown origin) assessed as inhibition of agonist binding up to 10 uM
Sequence of P2Y purinoceptor 4 (Homo sapiens) (P51582 whole entry): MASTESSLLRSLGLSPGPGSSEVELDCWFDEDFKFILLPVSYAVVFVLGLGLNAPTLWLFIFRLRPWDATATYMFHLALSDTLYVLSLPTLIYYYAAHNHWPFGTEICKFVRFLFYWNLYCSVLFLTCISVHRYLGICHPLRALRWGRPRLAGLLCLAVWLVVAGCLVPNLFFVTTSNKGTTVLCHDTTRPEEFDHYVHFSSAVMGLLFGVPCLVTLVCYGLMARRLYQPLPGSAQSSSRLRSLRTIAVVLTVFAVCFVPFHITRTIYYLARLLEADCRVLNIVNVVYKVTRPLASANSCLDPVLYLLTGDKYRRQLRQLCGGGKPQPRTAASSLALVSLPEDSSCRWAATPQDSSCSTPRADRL

[4] = target: P2Y purinoceptor 6 (Homo sapiens) (UniProt Q15077); experiment: Antagonist activity against P2Y6 (unknown origin) assessed as inhibition of agonist binding up to 10 uM
Sequence of P2Y purinoceptor 6 (Homo sapiens) (Q15077 whole entry): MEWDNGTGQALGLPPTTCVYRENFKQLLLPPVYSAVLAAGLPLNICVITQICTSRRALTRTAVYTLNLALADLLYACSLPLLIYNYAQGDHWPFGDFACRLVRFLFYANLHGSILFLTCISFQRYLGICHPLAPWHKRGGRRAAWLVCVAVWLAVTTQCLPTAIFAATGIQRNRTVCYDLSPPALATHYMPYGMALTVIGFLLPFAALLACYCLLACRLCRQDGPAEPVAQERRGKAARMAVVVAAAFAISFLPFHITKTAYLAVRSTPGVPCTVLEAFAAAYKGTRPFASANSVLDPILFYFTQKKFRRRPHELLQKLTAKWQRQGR

[5] = target: T1, P2Y purinoceptor 11 (Homo sapiens) (UniProt Q96G91); experiment: Antagonist activity against P2Y11 (unknown origin) assessed as inhibition of agonist binding up to 10 uM
T1 sequence (whole entry): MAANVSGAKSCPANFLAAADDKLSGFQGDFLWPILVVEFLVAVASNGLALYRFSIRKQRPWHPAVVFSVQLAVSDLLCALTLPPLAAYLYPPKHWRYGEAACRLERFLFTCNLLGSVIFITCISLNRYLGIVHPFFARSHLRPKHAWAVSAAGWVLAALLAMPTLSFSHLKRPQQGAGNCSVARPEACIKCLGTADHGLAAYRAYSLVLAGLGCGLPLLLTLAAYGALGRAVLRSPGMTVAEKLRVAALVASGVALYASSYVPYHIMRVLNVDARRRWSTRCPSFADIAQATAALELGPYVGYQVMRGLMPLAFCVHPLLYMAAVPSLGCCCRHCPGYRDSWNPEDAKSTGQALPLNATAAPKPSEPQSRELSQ

[6] = target: T2, P2Y purinoceptor 13 (Homo sapiens) (UniProt Q9BPV8); experiment: Antagonist activity against P2Y13 (unknown origin) assessed as inhibition of agonist binding up to 10 uM
T2 sequence (whole entry): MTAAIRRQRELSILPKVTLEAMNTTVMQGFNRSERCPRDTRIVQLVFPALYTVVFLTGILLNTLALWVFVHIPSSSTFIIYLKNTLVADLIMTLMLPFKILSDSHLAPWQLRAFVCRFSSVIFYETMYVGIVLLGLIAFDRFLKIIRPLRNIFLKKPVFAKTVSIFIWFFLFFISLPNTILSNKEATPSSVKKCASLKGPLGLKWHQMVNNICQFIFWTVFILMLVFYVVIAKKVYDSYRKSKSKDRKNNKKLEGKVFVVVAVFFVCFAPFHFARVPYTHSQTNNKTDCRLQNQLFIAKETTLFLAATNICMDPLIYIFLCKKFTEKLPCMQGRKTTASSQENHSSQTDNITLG

[7] = target: T3, P2X purinoceptor 1 (Homo sapiens) (UniProt P51575); experiment: Antagonist activity against P2X1 (unknown origin)
T3 sequence (whole entry): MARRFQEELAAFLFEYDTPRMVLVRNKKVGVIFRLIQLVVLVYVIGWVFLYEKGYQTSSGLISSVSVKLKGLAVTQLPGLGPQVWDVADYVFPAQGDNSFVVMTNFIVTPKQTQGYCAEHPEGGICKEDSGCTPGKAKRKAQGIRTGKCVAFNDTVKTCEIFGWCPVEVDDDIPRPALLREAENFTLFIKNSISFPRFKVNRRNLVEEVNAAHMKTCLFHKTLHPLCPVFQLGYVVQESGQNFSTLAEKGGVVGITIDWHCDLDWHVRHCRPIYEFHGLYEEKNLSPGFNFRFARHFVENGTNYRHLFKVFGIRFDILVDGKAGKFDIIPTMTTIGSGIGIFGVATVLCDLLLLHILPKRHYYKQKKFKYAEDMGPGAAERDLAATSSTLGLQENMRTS

[8] = target: T4, P2X purinoceptor 2 (Homo sapiens) (UniProt Q9UBL9); experiment: Antagonist activity against P2X2 (unknown origin)
T4 sequence (whole entry): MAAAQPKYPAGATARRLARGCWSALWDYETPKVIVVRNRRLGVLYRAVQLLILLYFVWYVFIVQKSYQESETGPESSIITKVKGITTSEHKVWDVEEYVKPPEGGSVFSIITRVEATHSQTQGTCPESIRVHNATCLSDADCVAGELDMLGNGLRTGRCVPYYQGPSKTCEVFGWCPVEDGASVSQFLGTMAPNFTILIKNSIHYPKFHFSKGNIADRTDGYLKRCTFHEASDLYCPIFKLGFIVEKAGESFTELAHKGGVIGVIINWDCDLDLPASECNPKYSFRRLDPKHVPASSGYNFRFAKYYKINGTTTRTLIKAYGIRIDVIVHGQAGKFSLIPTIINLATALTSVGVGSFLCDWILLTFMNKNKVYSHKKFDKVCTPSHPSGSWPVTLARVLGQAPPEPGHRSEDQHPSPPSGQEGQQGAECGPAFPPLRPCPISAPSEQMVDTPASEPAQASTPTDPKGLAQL

[9] = target: T5, P2X purinoceptor 3 (Homo sapiens) (UniProt P56373); experiment: Antagonist activity against P2X3 (unknown origin)
T5 sequence (whole entry): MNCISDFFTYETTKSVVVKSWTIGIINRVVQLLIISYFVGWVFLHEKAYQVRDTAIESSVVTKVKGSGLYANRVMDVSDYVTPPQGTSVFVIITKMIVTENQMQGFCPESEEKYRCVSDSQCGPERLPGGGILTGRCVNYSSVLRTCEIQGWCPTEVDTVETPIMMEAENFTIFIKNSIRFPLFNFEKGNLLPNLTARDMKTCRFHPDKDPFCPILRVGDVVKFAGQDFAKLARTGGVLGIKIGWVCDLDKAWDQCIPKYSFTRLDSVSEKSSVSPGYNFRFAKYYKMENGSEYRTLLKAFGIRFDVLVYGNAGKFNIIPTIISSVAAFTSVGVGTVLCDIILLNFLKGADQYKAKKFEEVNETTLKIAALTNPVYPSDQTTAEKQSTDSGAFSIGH

[10] = target: T6, P2X purinoceptor 4 (Homo sapiens) (UniProt Q99571); experiment: Antagonist activity against P2X4 (unknown origin)
T6 sequence (whole entry): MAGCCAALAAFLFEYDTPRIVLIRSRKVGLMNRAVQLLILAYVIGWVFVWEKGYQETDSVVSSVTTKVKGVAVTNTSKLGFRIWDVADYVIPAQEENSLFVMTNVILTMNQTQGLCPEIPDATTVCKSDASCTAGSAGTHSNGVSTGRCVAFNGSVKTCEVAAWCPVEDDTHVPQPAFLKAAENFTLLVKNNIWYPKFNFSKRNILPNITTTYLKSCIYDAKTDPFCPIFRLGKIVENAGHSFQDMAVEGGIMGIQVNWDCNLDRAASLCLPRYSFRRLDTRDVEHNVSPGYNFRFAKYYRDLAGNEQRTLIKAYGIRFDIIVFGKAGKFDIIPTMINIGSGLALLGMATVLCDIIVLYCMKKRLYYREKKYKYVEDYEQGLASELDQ

[11] = target: T7, P2X purinoceptor 7 (Homo sapiens) (UniProt Q99572); experiment: Antagonist activity against P2X7 (unknown origin)
T7 sequence (whole entry): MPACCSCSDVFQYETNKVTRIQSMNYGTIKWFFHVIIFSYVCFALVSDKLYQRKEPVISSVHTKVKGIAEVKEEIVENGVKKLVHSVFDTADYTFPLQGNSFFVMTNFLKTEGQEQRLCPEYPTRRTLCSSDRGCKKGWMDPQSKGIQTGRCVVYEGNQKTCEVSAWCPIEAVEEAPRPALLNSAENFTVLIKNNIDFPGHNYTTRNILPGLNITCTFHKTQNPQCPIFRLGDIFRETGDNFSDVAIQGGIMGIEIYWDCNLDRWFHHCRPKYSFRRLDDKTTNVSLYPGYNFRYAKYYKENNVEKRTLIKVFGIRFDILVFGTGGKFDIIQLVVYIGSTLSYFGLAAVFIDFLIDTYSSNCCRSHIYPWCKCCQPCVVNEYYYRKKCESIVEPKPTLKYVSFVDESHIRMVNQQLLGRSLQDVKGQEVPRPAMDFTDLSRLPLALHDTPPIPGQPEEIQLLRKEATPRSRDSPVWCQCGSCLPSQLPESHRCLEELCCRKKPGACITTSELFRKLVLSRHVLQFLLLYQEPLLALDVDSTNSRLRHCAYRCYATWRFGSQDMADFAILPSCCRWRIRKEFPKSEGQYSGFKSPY

[12] = target: P2Y purinoceptor 12 (Homo sapiens, UniProt Q9H244); experiment: Displacement of [3H]-2-methyl-thio-adenosine 5'-diphosphate from human recombinant P2Y12 expressed in CHO cell membranes by scintillation counting method
Sequence of P2Y purinoceptor 12 (Q9H244 whole entry): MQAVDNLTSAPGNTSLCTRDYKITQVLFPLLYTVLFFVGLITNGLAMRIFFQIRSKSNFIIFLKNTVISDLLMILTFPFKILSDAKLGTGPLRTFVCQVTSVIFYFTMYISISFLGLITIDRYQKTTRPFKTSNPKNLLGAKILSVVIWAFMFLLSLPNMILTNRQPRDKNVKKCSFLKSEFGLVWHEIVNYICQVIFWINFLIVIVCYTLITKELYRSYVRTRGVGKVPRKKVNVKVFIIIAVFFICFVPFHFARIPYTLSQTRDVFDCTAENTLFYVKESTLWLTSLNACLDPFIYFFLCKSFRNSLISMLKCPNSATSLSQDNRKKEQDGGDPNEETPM
Procedure, shortened: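 CHO cells expressing recombinant P2Y₁₂ receptors, incubated with tritium-labeled 2-methyl-thio-adenosine 5'-diphosphate plus test compound; IC₅₀ from displacement curves, each point in triplicate; reference compound run with every compound set, and set re-analyzed if its IC₅₀ fell outside pre-set 95% confidence interval.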

[13] = system: Platelet; experiment: Inhibition of ADP-induced platelet aggregation in human platelet rich plasma assessed as remaining activity at 500 nM by in-vitro light transmission aggregometry assay; type: functional
Procedure, shortened: (§1)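 Light transmission aggregometry in human platelet-rich plasma; compound incubated, aggregation triggered with 3 µM ADP; remaining activity (RA) recorded at a single compound level (1000, 500 or 100 nM).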

[14] = system: Platelet; experiment: Inhibition of ADP-induced platelet aggregation in human platelet rich plasma assessed as remaining activity at 100 nM by in-vitro light transmission aggregometry assay; type: functional; procedure, shortened: as §1
[15] = system: Platelet; experiment: Inhibition of ADP-induced platelet aggregation in human platelet rich plasma by in-vitro light transmission aggregometry assay; type: functional; settings: Homo sapiens, Platelet, Plasma
Procedure, shortened: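 Human platelet-rich plasma incubated with compound, aggregation induced by 3 µM ADP and read by light transmission aggregometry; IC₅₀ derived from concentration–response curve.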

[16] = Potency shift, ratio of IC50 for inhibition of ADP-induced platelet aggregation in human platelet rich plasma to IC50 for displacement of [3H]-2-methyl-thio-adenosine 5'-diphosphate from human recombinant P2Y12 expressed in CHO cell membranes
[17] = Solubility in neutral pH; type: physicochemical
[18] = Solubility in basic pH; type: physicochemical
[19] = target: T8, Cytochrome P450 3A4 (Homo sapiens, UniProt P08684); experiment: Inhibition of CYP3A4 in human liver microsomes assessed as reduction in midazolam 1'-hydroxylation; type: ADME
T8 sequence (P08684 whole entry): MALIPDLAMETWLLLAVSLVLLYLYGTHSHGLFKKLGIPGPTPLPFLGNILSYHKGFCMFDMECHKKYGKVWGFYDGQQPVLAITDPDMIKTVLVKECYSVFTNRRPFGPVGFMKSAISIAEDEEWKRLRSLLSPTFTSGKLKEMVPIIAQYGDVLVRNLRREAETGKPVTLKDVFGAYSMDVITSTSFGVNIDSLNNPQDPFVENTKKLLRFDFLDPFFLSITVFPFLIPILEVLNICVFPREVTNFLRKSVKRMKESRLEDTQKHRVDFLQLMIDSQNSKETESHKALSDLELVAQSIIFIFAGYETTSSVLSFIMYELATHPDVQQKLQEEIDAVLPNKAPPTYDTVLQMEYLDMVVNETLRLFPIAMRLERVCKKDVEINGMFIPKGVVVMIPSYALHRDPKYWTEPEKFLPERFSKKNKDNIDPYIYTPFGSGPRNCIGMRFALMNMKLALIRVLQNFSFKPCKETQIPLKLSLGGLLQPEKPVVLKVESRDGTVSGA

[20] = target: T8, Cytochrome P450 3A4; experiment: Inhibition of CYP3A4 in human liver microsomes assessed as reduction in testosterone 6beta-hydroxylation; type: ADME
[21] = target: Cytochrome P450 2D6 (Homo sapiens, UniProt P10635); experiment: Inhibition of CYP2D6 in human liver microsomes assessed as reduction in dextromethorphan-O demethylation; type: ADME
Sequence of Cytochrome P450 2D6 (P10635 whole entry): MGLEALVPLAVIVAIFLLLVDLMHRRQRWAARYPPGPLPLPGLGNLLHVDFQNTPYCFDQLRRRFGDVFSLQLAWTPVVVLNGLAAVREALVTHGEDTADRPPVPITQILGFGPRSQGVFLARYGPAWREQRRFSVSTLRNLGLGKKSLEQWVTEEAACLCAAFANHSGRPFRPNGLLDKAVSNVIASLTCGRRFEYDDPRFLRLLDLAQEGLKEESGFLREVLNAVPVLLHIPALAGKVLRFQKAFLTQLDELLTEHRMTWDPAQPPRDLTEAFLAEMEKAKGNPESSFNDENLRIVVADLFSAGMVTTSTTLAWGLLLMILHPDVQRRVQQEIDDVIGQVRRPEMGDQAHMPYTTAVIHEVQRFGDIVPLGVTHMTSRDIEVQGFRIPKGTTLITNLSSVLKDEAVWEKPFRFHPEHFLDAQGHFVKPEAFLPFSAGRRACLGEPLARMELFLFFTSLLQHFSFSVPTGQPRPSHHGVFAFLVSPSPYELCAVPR

[22] = target: Cytochrome P450 2C9 (Homo sapiens, UniProt P11712); experiment: Inhibition of CYP2C9 in human liver microsomes assessed as reduction in diclofenac 4'-hydroxylation; type: ADME
Sequence of Cytochrome P450 2C9 (P11712 whole entry): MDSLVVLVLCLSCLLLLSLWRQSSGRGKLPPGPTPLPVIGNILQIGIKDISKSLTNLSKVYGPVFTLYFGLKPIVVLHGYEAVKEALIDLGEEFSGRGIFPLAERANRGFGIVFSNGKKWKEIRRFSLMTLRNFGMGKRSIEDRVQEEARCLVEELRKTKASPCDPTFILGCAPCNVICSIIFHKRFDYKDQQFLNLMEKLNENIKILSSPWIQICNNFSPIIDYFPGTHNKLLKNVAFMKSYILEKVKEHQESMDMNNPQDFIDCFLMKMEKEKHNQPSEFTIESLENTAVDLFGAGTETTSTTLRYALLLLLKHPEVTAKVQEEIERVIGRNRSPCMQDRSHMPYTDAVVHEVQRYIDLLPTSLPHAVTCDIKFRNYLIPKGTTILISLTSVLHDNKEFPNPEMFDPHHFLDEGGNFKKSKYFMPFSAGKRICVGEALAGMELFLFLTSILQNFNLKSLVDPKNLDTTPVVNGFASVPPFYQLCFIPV

[23] = system: Liver microsome; experiment: Metabolic stability assay in human liver microsomes assessed as parent drug disappearance at 1 uM after 20 mins by HPLC and mass spectrometry method; type: ADME
[24] = system: Liver microsome; experiment: Metabolic stability assay in rat liver microsomes assessed as parent drug disappearance at 1 uM after 20 mins by HPLC and mass spectrometry method; type: ADME
[25] = target: Voltage-gated inwardly rectifying potassium channel KCNH2 (Homo sapiens, UniProt Q12809); experiment: Inhibition of human ERG expressed in HEK cells by patch-clamp assay; type: cell-based; settings: hek293
Sequence of Voltage-gated inwardly rectifying potassium channel KCNH2 (Q12809 whole entry): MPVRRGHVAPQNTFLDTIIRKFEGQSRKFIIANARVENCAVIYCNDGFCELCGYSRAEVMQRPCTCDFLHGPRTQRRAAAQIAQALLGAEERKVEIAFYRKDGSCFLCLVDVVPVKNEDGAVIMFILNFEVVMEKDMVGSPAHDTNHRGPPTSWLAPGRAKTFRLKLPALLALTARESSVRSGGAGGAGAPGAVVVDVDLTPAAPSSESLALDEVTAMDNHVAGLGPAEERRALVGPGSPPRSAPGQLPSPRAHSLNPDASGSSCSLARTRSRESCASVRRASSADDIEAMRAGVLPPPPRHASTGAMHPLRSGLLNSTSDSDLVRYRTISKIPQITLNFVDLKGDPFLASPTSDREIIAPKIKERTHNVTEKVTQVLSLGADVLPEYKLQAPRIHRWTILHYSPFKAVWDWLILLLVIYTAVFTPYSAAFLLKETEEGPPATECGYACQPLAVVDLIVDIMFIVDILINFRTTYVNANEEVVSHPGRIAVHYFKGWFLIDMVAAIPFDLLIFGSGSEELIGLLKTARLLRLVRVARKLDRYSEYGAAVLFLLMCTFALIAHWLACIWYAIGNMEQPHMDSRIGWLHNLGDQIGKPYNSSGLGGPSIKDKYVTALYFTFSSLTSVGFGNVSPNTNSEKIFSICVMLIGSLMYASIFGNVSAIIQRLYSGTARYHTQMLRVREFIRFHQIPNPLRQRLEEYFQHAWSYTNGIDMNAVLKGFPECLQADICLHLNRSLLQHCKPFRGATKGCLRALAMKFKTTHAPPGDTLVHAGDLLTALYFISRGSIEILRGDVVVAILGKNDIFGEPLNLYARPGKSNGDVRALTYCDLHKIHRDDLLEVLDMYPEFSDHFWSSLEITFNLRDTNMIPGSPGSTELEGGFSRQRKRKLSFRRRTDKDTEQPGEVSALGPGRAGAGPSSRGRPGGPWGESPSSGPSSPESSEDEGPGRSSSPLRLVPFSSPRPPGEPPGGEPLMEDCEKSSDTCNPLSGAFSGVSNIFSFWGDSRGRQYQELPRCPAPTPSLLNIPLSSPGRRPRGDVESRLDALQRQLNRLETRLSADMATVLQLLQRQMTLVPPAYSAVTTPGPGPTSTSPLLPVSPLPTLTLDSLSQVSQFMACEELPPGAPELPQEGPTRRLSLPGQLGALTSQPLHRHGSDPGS

[26] = Clearance in Wistar rat at 1 mg/kg, iv; type: ADME, organism-based; design: dose 1 mg/kg, route intravenous; settings: in vivo
Procedure, shortened: (§2)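 Rats dosed by iv infusion at 1 mg/kg (n = 2) or orally at 10 mg/kg (n = 3); plasma levels measured, limit of quantification ca. 1 ng/mL.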

[27] = Volume of distribution at steady state in Wistar rat at 1 mg/kg, iv or 10 mg/kg, po; type: ADME, organism-based; settings: in vivo, read-out: Vdss; procedure, shortened: as §2
[28] = Half life in Wistar rat at 1 mg/kg, iv or 10 mg/kg, po; type: ADME, organism-based; settings: in vivo; procedure, shortened: as §2
[29] = AUC in Wistar rat at 10 mg/kg, po; type: ADME, organism-based, Plasma; design: dose 10 mg/kg, route oral; settings: Wistar, plasma; procedure, shortened: as §2
[30] = Cmax in Wistar rat at 10 mg/kg, po; type: ADME, organism-based; design: dose 10 mg/kg, route oral; settings: Wistar, in vivo; procedure, shortened: as §2
[31] = Oral bioavailability in Wistar rat at 10 mg/kg; type: ADME, organism-based; settings: Wistar, in vivo; procedure, shortened: as §2

inhibition [1]: inactive
inhibition [2]: inactive
inhibition [3]: inactive
inhibition [4]: inactive
inhibition [5]: inactive
inhibition [6]: inactive
inhibition [7]: inactive
inhibition [8]: inactive
inhibition [9]: inactive
inhibition [10]: inactive
inhibition [11]: inactive
SMILES: CCCCOC(=O)N1CCN(C(=O)[C@H](CCC(=O)O)NC(=O)c2cc([C@H]3C[C@@H]3COC)nc(-c3ccccc3)n2)CC1

IC50 [12]: 16 nM
IC50 [15]: 32 nM
solubility [17]: soluble
solubility [18]: soluble
inhibition (INH) [19]: Not Active
inhibition (INH) [20]: Not Active
inhibition (INH) [21]: Not Active
inhibition (INH) [22]: Not Active
Stability [23]: Stable
Stability [24]: Stable
clearance [26]: 36 mL/min/kg
Vd [27]: 1.8 L/kg
half-life [28]: 37.8 min
AUC [29]: 0.638 µM·h
Cmax [30]: 683 nM
bioavailability [31]: 8%
SMILES: CCOC(=O)N1CCN(C(=O)[C@H](CCC(=O)O)NC(=O)c2cc(N3CC[C@H](OC)C3)nc(-c3ccccc3)n2)CC1
Activity [13]: <30%
Activity [14]: <70%
Ratio IC50 [16]: 2
inhibition (INH) [25]: Not Active
